Experimental data of several laboratories.
Compare with care: the assays were run in different laboratories.
Target: Cyclin-dependent kinase 17 (CDK17, Homo sapiens, UniProt Q00537)

SMILES	read-out	technique	concentration	remaining binding [%]
O=C(c1ccc(Nc2nccc(-c3cc4ccccc4s3)n2)cc1)N1CCC(N2CCCC2)CC1	binding	competition with immobilised ligand	1 µM	64
CN(C)c1ncc(F)c(-c2cnn3ncccc23)n1	binding	–	1 µM	97
O=C(NCC1CCOCC1)c1n[nH]cc1NC(=O)c1c(F)cccc1F	binding	competition with immobilised ligand	1 µM	66
C=CC(=O)N1CCC(C(=O)NCC(=O)N2CCN(c3nc(-c4cnc(N)nc4C(F)F)nc(N4CCOCC4)n3)CC2)CC1	binding	competition with immobilised ligand	1 µM	89
COc1cnc(Nc2cccc(S(N)(=O)=O)c2)nc1N1CCN(c2ccccc2)CC1	binding	competition with immobilised ligand	1 µM	100
O=C(NCCCN1CCOCC1)c1ccc(Nc2ncc(Cl)c(-c3ccc(Cl)s3)n2)cc1	binding	competition with immobilised ligand	1 µM	31
CN1CCN(c2cnc3c(C4CCN(C(=O)c5ccc(OC(F)(F)F)cc5N)CC4)ncnc3c2)CC1	cell-free assay	competition with immobilised ligand	1 µM	93
C[C@H]1CCN(c2nccc(-c3cnn4ncccc34)n2)C1	binding	–	1 µM	0
C[C@H](NC(=O)c1cnc2n1[C@](C)(Cc1ccc(C#N)cc1)C(=O)N2c1cc(Cl)c(F)c(Cl)c1)C(=O)NC1(c2ccccn2)CC1	cell-free assay	competition with immobilised ligand	1 µM	100
CNC(=O)[C@@H]1CC[C@@H](n2c(-c3ccc4cnccc4c3)nc3ccc(C(=O)NCc4cccc(C(N)=O)c4)cc32)C1	binding	competition with immobilised ligand	1 µM	93
O=C(NCCCN1CCOCC1)c1ccc(Nc2nccc(-c3cc4ccccc4s3)n2)cc1	binding	competition with immobilised ligand	1 µM	63
C[C@@]1(Cc2ccc(C#N)cc2)C(=O)N(c2cc(Cl)cc(Cl)c2)c2ncc(C(=O)NC3(c4nc(C5CCC5)no4)CC3)n21	cell-free assay	competition with immobilised ligand	1 µM	100
N[C@H]1CCN(c2nccc(-c3cnn4ncccc34)n2)C1	binding	–	1 µM	100
COc1ncc2cc3ccccc3nc2c1C#N	cell-free assay	competition with immobilised ligand	5 µM	100
C[C@@H]1CN(c2cc(-c3n[nH]c4ccc(OC5(C)CC5)cc34)ncn2)C[C@H](C)O1	cell-free assay	competition with immobilised ligand	0.1 µM	89
c1cnn2ncc(-c3ccnc(N4CCC45COC5)n3)c2c1	binding	–	1 µM	87
Nc1ncc2c(n1)-c1c([nH]c3ccc(C#CC4CC4)cc13)CCCC2	binding	competition with immobilised ligand	1 µM	85
F[C@@H]1CCN(c2nccc(-c3cnn4ncccc34)n2)C1	binding	–	1 µM	100
COc1ccc2c(c1)O[C@H](c1ccc(OC)c(OC)c1)C[C@@H]2NC(=O)C1(c2ccc3c(c2)OC(F)(F)O3)CC1	cell-free assay	competition with immobilised ligand	1 µM	100
COc1ccnn2ncc(-c3ccnc(N(C)C)n3)c12	binding	–	1 µM	100
COc1cccc(CNC(=O)c2nc3scc(COCc4ccc(C(=O)O)cc4)c3c(=O)[nH]2)c1	cell-free assay	competition with immobilised ligand	1 µM	87.8
